The target in one assay is Carbonic anhydrase 9 (Homo sapiens, UniProt Q16790). Kind of assay: Inhibition of carbonic anhydrase 9 (unknown origin) preincubated for 15 mins by stopped flow CO2 hydration assay.
For another assay, the target named is Carbonic anhydrase 12 (Homo sapiens, UniProt O43570).
The subject of assay [1] is HT-29. Kind of assay: Cytotoxicity against human HT-29 cells assessed as reduction in cell viability after 48 hrs under normoxic conditions by MTT assay. The following applies: for IC50: HT-29, 48 h. Type of assay: functional, cell-based. The essentials:
(§1)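 Cells cultured in high-glucose DMEM with 20% FBS at 37 °C and 5% CO2, seeded at 1x10^4/well, then dosed 24 h later (0–200 μM) for 48 h. Hypoxia: 1% O2, 5% CO2, balance N2 in a hypoxic workstation; normoxia: 20% O2 in air, 5% CO2. MTT (1 mg/ml) for 30 min at 37 °C, formazan dissolved in DMSO, A550. Untreated control set to 100%; quadruplicates, ≥3 cell batches, mean ± S.E.M.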
In general terms: Formazan colour is commonly taken as a measure of viable cells.

Assay [2] has as its system MDA-MB-231. Put plainly: Cytotoxicity against human MDA-MB-231 cells assessed as reduction in cell viability after 48 hrs under normoxic conditions by MTT assay. Type of assay: functional, cell-based. The following applies: for IC50: MDA-MB-231, 48 h. The essentials:
as §1

Assay [3] deals with PC-3. Put plainly: Cytotoxicity against human PC3 cells assessed as reduction in cell viability after 48 hrs under normoxic conditions by MTT assay. Type of assay: functional, cell-based. The following applies: for IC50: PC-3, 48 h. The essentials: as §1
Assay [4] concerns HT-29. Put plainly: Cytotoxicity against human HT-29 cells assessed as reduction in cell viability after 48 hrs under hypoxic conditions by MTT assay. Type of assay: functional, cell-based. The following applies: for IC50: HT-29, 48 h. An outline of the steps: as §1
Assay [5] concerns MDA-MB-231. Kind of assay: Cytotoxicity against human MDA-MB-231 cells assessed as reduction in cell viability after 48 hrs under hypoxic conditions by MTT assay. Type of assay: functional, cell-based. The following applies: for IC50: MDA-MB-231, 48 h. The essentials: as §1
Assay [6] relates to PC-3. Kind of assay: Cytotoxicity against human PC3 cells assessed as reduction in cell viability after 48 hrs under hypoxic conditions by MTT assay. Type of assay: functional, cell-based. The following applies: for IC50: PC-3, 48 h. The essentials: as §1
Assay [7] concerns MDA-MB-231. Put plainly: Cytotoxicity against human MDA-MB-231 cells assessed as cell viability at 200 uM after 48 hrs under hypoxic conditions by MTT assay (reference value: 100%). It counts as functional. The following applies: MDA-MB-231, 48 h, read-out: Activity. The essentials:
as §1

The subject of assay [8] is MDA-MB-231. Put plainly: Cytotoxicity against human MDA-MB-231 cells assessed as cell viability at 30 uM after 48 hrs under normoxic conditions by MTT assay (reference value: 100%). Type of assay: functional. The following applies: MDA-MB-231, 48 h, read-out: Activity. The essentials:
as §1

Assay [9] relates to MDA-MB-231. Put plainly: Cytotoxicity against human MDA-MB-231 cells assessed as cell viability at 100 uM after 48 hrs under normoxic conditions by MTT assay (reference value: 100%). The following applies: MDA-MB-231, 48 h, read-out: Activity. It counts as functional. An outline of the steps: as §1
The test system of assay [10] is MDA-MB-231. Put plainly: Cytotoxicity against human MDA-MB-231 cells assessed as cell viability at 200 uM after 48 hrs under normoxic conditions by MTT assay (reference value: 100%). It counts as functional. The following applies: MDA-MB-231, 48 h, read-out: Activity. An outline of the steps:
as §1

The test system of assay [11] is MDA-MB-231. Kind of assay: Cytotoxicity against human MDA-MB-231 cells assessed as cell viability at 100 uM after 48 hrs under hypoxic conditions by MTT assay (reference value: 100%). Type of assay: functional. The following applies: MDA-MB-231, 48 h, read-out: Activity. An outline of the steps:
as §1

Assay [12] concerns MDA-MB-231. Put plainly: Cytotoxicity against human MDA-MB-231 cells assessed as cell viability at 30 uM after 48 hrs under hypoxic conditions by MTT assay (reference value: 100%). It counts as functional. The following applies: MDA-MB-231, 48 h, read-out: Activity. The essentials: as §1
The subject of assay [13] is PC-3. Kind of assay: Cytotoxicity against human PC3 cells assessed as cell viability at 30 uM after 48 hrs under normoxic conditions by MTT assay (reference value: 100%). Type of assay: functional. The following applies: PC-3, 48 h, read-out: Activity. An outline of the steps: as §1
Assay [14] concerns PC-3. Put plainly: Cytotoxicity against human PC3 cells assessed as cell viability at 100 uM after 48 hrs under normoxic conditions by MTT assay (reference value: 100%). It counts as functional. The following applies: PC-3, 48 h, read-out: Activity. The essentials:
as §1

Assay [15] relates to PC-3. Kind of assay: Cytotoxicity against human PC3 cells assessed as cell viability at 200 uM after 48 hrs under normoxic conditions by MTT assay (reference value: 100%). It counts as functional. The following applies: PC-3, 48 h, read-out: Activity. The essentials:
as §1

The test system of assay [16] is PC-3. Kind of assay: Cytotoxicity against human PC3 cells assessed as cell viability at 30 uM after 48 hrs under hypoxic conditions by MTT assay (reference value: 100%). It counts as functional. The following applies: PC-3, 48 h, read-out: Activity. The essentials:
as §1

Assay [17] has as its system PC-3. Kind of assay: Cytotoxicity against human PC3 cells assessed as cell viability at 100 uM after 48 hrs under hypoxic conditions by MTT assay (reference value: 100%). It counts as functional. The following applies: PC-3, 48 h, read-out: Activity. The essentials: as §1
For assay [18], the system named is PC-3. Put plainly: Cytotoxicity against human PC3 cells assessed as cell viability at 200 uM after 48 hrs under hypoxic conditions by MTT assay (reference value: 100%). It counts as functional. The following applies: PC-3, 48 h, read-out: Activity. An outline of the steps: as §1
For assay [19], the system named is HT-29. Put plainly: Cytotoxicity against human HT-29 cells assessed as cell viability at 30 uM after 48 hrs under normoxic conditions by MTT assay (reference value: 100%). It counts as functional. The following applies: Homo sapiens, HT-29, 48 h; read-out: Activity. An outline of the steps:
as §1

Assay [20] has as its system HT-29. Kind of assay: Cytotoxicity against human HT-29 cells assessed as cell viability at 100 uM after 48 hrs under normoxic conditions by MTT assay (reference value: 100%). Type of assay: functional. The following applies: Homo sapiens, HT-29, 48 h; read-out: Activity. The essentials: as §1
Assay [21] concerns HT-29. Kind of assay: Cytotoxicity against human HT-29 cells assessed as cell viability at 200 uM after 48 hrs under normoxic conditions by MTT assay (reference value: 100%). Type of assay: functional. The following applies: Homo sapiens, HT-29, 48 h; read-out: Activity. The essentials: as §1
Assay [22] relates to HT-29. Kind of assay: Cytotoxicity against human HT-29 cells assessed as cell viability at 30 uM after 48 hrs under hypoxic conditions by MTT assay (reference value: 100%). The following applies: Homo sapiens, HT-29, 48 h; read-out: Activity. Type of assay: functional. An outline of the steps:
as §1

In assay [23] the test system is HT-29. Put plainly: Cytotoxicity against human HT-29 cells assessed as cell viability at 100 uM after 48 hrs under hypoxic conditions by MTT assay (reference value: 100%). It counts as functional. The following applies: Homo sapiens, HT-29, 48 h; read-out: Activity. An outline of the steps: as §1
Assay [24] concerns HT-29. Kind of assay: Cytotoxicity against human HT-29 cells assessed as cell viability at 200 uM after 48 hrs under hypoxic conditions by MTT assay (reference value: 100%). The following applies: Homo sapiens, HT-29, 48 h; read-out: Activity. Type of assay: functional. An outline of the steps: as §1

As usually defined, the Ki is the equilibrium dissociation constant of an inhibitor or competing ligand from its target. High values mean lower affinity, low ones higher affinity. As a reminder, the IC50 is the concentration that inhibits the measured activity by half.

Carbonic anhydrase 12, sequence (O43570 whole entry): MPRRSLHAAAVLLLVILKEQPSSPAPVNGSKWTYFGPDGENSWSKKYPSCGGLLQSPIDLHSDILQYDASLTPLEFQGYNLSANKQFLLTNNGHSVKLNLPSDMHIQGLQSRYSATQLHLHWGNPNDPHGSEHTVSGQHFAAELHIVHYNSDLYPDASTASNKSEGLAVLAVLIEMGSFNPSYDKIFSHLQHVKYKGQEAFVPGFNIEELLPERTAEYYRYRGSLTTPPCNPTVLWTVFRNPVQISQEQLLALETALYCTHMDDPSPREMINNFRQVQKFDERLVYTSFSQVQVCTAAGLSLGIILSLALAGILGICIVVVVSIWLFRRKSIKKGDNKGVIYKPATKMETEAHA

With `COc1cccc(NC(=O)Nc2cc(S(N)(=O)=O)cc([N+](=O)[O-])c2O)c1`, the inhibitory constant (Ki) amounted to 460 nM on Carbonic anhydrase 9 and 530 nM at Carbonic anhydrase 12.
Turning to `NS(=O)(=O)c1cc(NC(=O)Nc2c(F)c(F)c(F)c(F)c2F)c(O)c([N+](=O)[O-])c1`, the Ki amounted to 290 nM on Carbonic anhydrase 9 and 80 nM on Carbonic anhydrase 12. Besides, the Activity result in the assay on HT-29 [1], in the assay with MDA-MB-231 [2], with PC-3 [3], in the assay with HT-29 [4], in the assay with MDA-MB-231 [5] and with PC-3 [6] was “Dose-dependent effect” each time. Further, the IC50 in the assay on HT-29 [1] is more than 200000 nM; in the assay on MDA-MB-231 [2] it was more than 200000 nM; with PC-3 [3] it was more than 200000 nM; in the assay with HT-29 [4] it was more than 200000 nM; with MDA-MB-231 [5], 101000 nM; in the assay with PC-3 [6], more than 200000 nM. For the same molecule, the viability at 200 µM came to 40.5% with MDA-MB-231 [7]; 60.2% in the assay with MDA-MB-231 [10]; 60.2% with PC-3 [15]; 50.6% in the assay on PC-3 [18]; 99.6% in the assay on HT-29 [21]; 65.3% in the assay with HT-29 [24]. In addition, the viability at 30 µM with MDA-MB-231 [8] was 95.7%; with MDA-MB-231 [12], 56.2%; in the assay with PC-3 [13], 69%; in the assay with PC-3 [16], 63.2%; in the assay with HT-29 [19], 106%; in the assay on HT-29 [22] it was 75.6%. Moreover, the viability at 100 µM in the assay on MDA-MB-231 [9] came to 66.7%; in the assay with MDA-MB-231 [11], 50.2%; with PC-3 [14] it was 61.7%; with PC-3 [17] it was 53.2%; in the assay on HT-29 [20], 102%; with HT-29 [23] it was 70.2%.
As for `NS(=O)(=O)c1ccc(NC(=O)Nc2ccc(F)cc2)cc1` [SLC-0111], the viability at 200 µM with MDA-MB-231 [7] came to 103%; in the assay on MDA-MB-231 [10], 56.9%; in the assay on PC-3 [15] it was 83.1%; in the assay with PC-3 [18], 95.8%; in the assay on HT-29 [21], 35.6%; in the assay with HT-29 [24], 56.4%. Besides, the viability at 30 µM was found to be 83.4% with MDA-MB-231 [8]; 103% with MDA-MB-231 [12]; 109% in the assay on PC-3 [13]; 90.8% with PC-3 [16]; 62.4% in the assay with HT-29 [19]; 85.3% in the assay with HT-29 [22]. Besides, the viability at 100 µM turned out to be 86.6% in the assay with MDA-MB-231 [9]; 107% with MDA-MB-231 [11]; 109% in the assay on PC-3 [14]; 106% in the assay with PC-3 [17]; 50.3% in the assay on HT-29 [20]; 71.5% in the assay with HT-29 [23].
Turning to `Cc1cc(NC(=O)Nc2cc(S(N)(=O)=O)cc([N+](=O)[O-])c2O)ccc1F`, the results for the inhibition constant (Ki) on Carbonic anhydrase 9 and at Carbonic anhydrase 12 were 370 nM and 880 nM, respectively.
Turning to `Nc1cc(S(N)(=O)=O)cc([N+](=O)[O-])c1O`, the figures for the inhibition constant (Ki) on Carbonic anhydrase 9 and on Carbonic anhydrase 12 were 210 nM and 200 nM, respectively. Further, the Activity result with HT-29 [1], with MDA-MB-231 [2], in the assay on PC-3 [3], with HT-29 [4], in the assay with MDA-MB-231 [5] and with PC-3 [6] was “Dose-dependent effect” in each case. Further, the IC50 in the assay with HT-29 [1], in the assay on MDA-MB-231 [2], in the assay with PC-3 [3], in the assay on HT-29 [4], with MDA-MB-231 [5] and with PC-3 [6] was more than 200000 nM throughout. Moreover, the viability at 200 µM turned out to be 60.2% in the assay on MDA-MB-231 [7]; 78.8% in the assay with MDA-MB-231 [10]; 92.3% with PC-3 [15]; 55.3% in the assay with PC-3 [18]; 105% in the assay with HT-29 [21]; 100% with HT-29 [24]. The viability at 30 µM in the assay on MDA-MB-231 [8] came to 93%; in the assay on MDA-MB-231 [12], 81.3%; with PC-3 [13], 69.7%; with PC-3 [16] it was 81.8%; with HT-29 [19], 95.7%; with HT-29 [22] it was 108%. Besides, the viability at 100 µM was 81.4% in the assay with MDA-MB-231 [9]; 72.8% with MDA-MB-231 [11]; 91.8% with PC-3 [14]; 58.4% in the assay on PC-3 [17]; 107% in the assay on HT-29 [20]; 93.2% in the assay with HT-29 [23].
Regarding `NS(=O)(=O)c1cc(NC(=O)c2ccccc2)c(OC(=O)c2ccccc2)c([N+](=O)[O-])c1`, the Ki was found to be 130 nM at Carbonic anhydrase 9 and 300 nM on Carbonic anhydrase 12.

For the origin of these results see ChEMBL document CHEMBL4261658, “4-Hydroxy-3-nitro-5-ureido-benzenesulfonamides Selectively Target the Tumor-Associated Carbonic Anhydrase Isoforms IX and XII Showing Hypoxia-Enhanced Antiproliferative Profiles” (J Med Chem, 2018).
